MrgX1 antagonist = antagonists of human MrgX1 receptor; MRGX1-HEK293 calcium flux, Fluo-4, BAM8-22 antagonism; hits give low values; Q96LB2; B-score at 10 µM; 1.3% of 310,000 active;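 active means calcium-response B-score plate-corrected more than 3 library SD below zero, starting fluorescence within 5 deviations, no agonist response on first addition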;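 further: peak minus trough fluorescence over baseline after final BAM8-22 challenge near maximal dose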
Target sequence (Q96LB2 whole entry, looked up): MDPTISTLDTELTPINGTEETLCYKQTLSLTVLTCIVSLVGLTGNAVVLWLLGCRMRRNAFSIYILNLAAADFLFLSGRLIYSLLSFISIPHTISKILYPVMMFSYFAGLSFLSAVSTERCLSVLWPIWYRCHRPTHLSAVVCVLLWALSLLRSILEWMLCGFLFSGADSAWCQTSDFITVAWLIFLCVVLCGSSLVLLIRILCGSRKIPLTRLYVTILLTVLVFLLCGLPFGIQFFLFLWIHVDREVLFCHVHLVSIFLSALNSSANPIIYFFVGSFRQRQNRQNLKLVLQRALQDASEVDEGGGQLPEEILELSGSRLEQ
MrgX1 agonist = human MrgX1 receptor agonism, primary screen; AID 588627; MrgX1-HEK293 cells, Fluo-4 calcium fluorescence, agonist mode; hits give high values; 0.44% of 310,000 active; B-score at 10 µM;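 active means calcium response B-score plate-corrected fluorescence ratio at least 3 library SD, with starting fluorescence B-score inside 5 SD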
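Material: HEK293 cells stably expressing human MrgX1 receptor | Quantity: 15,000 cells per well | Times: Cells plated overnight, dye loaded 0.5 h 37 °C, 0.5 h room temperature | Measured by: Kinetic Fluo-4 NW fluorescence of intracellular calcium | Control set: Positive and negative controls per plate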
MrgX1 PAM = human MrgX1 positive allosteric modulation, primary screen. Q96LB2. MrgX1-HEK293, Fluo-4 calcium flux, FDSS; hits give high values. B-score at 10 µM. AID 588675. 0.63% of 310,000 active;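 active means plate-corrected calcium response at least 3 library SD above typical, normal starting fluorescence, not activating the receptor alone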;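 further: compound read alongside a low EC10 to EC30 dose of BAM8-22 agonist; peak minus trough fluorescence over baseline measured at the second addition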
RGS4 act = potentiators or activators of RGS4; B-score at 10 µM; HEK293 M3R/inducible RGS4, carbachol calcium flux Fluo4; hits give low values; 0.92% of 310,000 active; AID 463111;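 active means B-score of the integrated calcium signal more than 4 SD below the library mean, with starting fluorescence not abnormally high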;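 further: negative B-score means reduced calcium response which marks RGS4 activation or potentiation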
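Material: M3R-expressing HEK293 line, RGS4 induced by doxycycline | Schedule: Overnight RGS4 induction, 30 min dye load 37 °C, 20 min compound RT | Measured by: Fluo4 fluorescence kinetic imaging of calcium | Read-out: Integrated calcium ratio converted to B score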
RGS4 inh = human RGS4 inhibition. P49798. HEK293 M3R/RGS4 inducible, Fluo-4 calcium flux; hits give high values; triggered by carbachol at its EC20. B-score at 10 µM. 0.45% of 310,000 active. AID 463165;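 active means B-score, a plate-corrected calcium signal, over three deviations above library mean, with baseline fluorescence within five deviations of library mean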;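 further: RGS4 expression induced by doxycycline in cells with stable M3 receptor; B-score is computed from the integrated fluorescence ratio over baseline after carbachol; higher B-score means a larger calcium signal and so more RGS4 inhibition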
* = called active by the depositor; i = inactive; · = no result shown. Rows were chosen to be rich in hits. Some 3.5% of all compounds tested hit in one or more screens of this group.

SMILES	MrgX1 antagonist	MrgX1 agonist	MrgX1 PAM	RGS4 act	RGS4 inh
CC(C)(C)c1nc(SCC(=O)N2CC(=O)Nc3ccccc32)c2ccccc2n1	i	i	i	i	i
CSc1ccc(/C=C2\C(=N)N3N=C(CC(=O)N4CCCCC4)SC3=NC2=O)cc1	i	38*	i	i	i
COc1ccc(/C=C(\NC(=O)c2cccs2)C(=O)Nc2cccc3ccccc23)cc1OC	i	27.7*	i	i	i
CN1CCN(/N=C/c2c3ccccc3c(Cl)c3ccccc23)CC1	i	i	9.3*	i	i
CC(=O)Nc1ccc(C(=O)N/N=C/c2ccccc2OC(=O)c2ccc(Cl)cc2)cc1	i	i	i	-7.26*	i
COc1ccc2[nH]cc(CCNC(=O)c3ccccc3Cl)c2c1	i	i	i	i	i
CS(=O)(=O)N(CCc1ccccc1)CC(=O)Nc1ccc(OCc2ccccc2)cc1	i	i	i	i	i
CC1CCN(CCCCOc2ccc(Br)cc2)CC1	i	i	i	-7.43*	i
Cc1ccc(-n2nc(C)c(/C=N/NC(=O)c3cccnc3)c2Cl)cc1	-4.82*	i	i	i	i
CC(Oc1ccc(Cl)cc1Cl)c1nc(-c2ccc(NC(=O)c3ccncc3)cc2)no1 (configuration not stated)	-5.25*	i	i	i	i
O=[N+]([O-])c1ccc(C2CCCC/C2=N/OCc2ccccc2F)c([N+](=O)[O-])c1 (configuration not stated)	i	i	i	-7.72*	i
Cc1ccc2nc3sc(C(=O)Nc4ccc(N5CCOCC5)cc4)c(N)c3cc2c1	·	·	·	i	i
CC(=O)c1ccc(NC(=S)NC(NC(=O)c2ccco2)C(Cl)(Cl)Cl)cc1 (configuration not stated)	i	i	7.57*	i	i
CC1CC(C)CN(CCCNC(=O)Cc2c(C(=O)O)[nH]c3ccccc23)C1 (configuration not stated)	i	i	i	i	i
O=C(CCC1CCCN(C(=O)c2cc3ccccc3o2)C1)NCc1ccc(F)c(F)c1 (configuration not stated)	i	i	i	i	i
N#C/C(=C\c1ccccn1)c1nc2ccccc2s1	-7.25*	i	i	i	i
O=C(COC(=O)C(O)c1ccccc1)NC12CC3CC(CC(C3)C1)C2 (configuration not stated)	i	i	i	i	i
COc1ccc(C2SCC(=O)N2c2c(C)n(C)n(-c3ccccc3)c2=O)cc1OC (configuration not stated)	i	i	i	i	i
CC1CCN(S(=O)(=O)c2cc(C(=O)N3CCN(c4ncccn4)CC3)ccc2Br)CC1	i	i	i	i	i
C=CCSc1nc(N)c(C(=O)Nc2ccccc2)cc1C#N	i	i	i	i	i
C/C(=C\C(=S)Nc1ccccc1)Nc1ccc2ccccc2c1	-4.52*	i	i	i	i
COc1cccc(OC)c1OCCCCN1CCC(Cc2ccccc2)CC1	i	i	i	i	i
CCSCc1nnc(SCC(=O)Nc2nccs2)n1CC	i	i	i	i	i
CC(=O)c1c(C)[nH]c(C(=O)Nc2ccc(F)c(F)c2F)c1C	i	i	i	i	i
CC(C)COc1ccc(-c2cc(C(=O)NN)[nH]n2)cc1	i	i	i	i	i
SMILES	MrgX1 antagonist	MrgX1 agonist	MrgX1 PAM	RGS4 act	RGS4 inh
CC(=O)c1cccc(N(C(=O)CNC(=O)c2cccs2)C(C(=O)NCC2CCCO2)c2ccccc2)c1 (configuration not stated)	i	i	i	i	i
O=C(N/N=C/c1cc(Cl)cc([N+](=O)[O-])c1O)c1cc(-c2ccccn2)nc2ccccc12	-5.54*	i	i	i	i
O=C(COc1ccc(S(=O)(=O)N2CCOCC2)cc1Cl)NCC1CCCO1 (configuration not stated)	i	i	i	i	i
O=C(NCc1ccc2c(c1)OCO2)c1cc([N+](=O)[O-])ccc1N1CCCCC1	i	i	i	-7.37*	i
CCc1ccc2oc(-c3ccc(OC)cc3)cc(=Nc3c(C)n(C)n(-c4ccccc4)c3=O)c2c1	i	i	i	-7.36*	i
O=C(N/N=C/c1cccc(Oc2ccccc2)c1)c1ccccc1Br	i	i	i	i	i

Screening data (PubChem BioAssay)
